Measurements from ChEMBL document CHEMBL1275598, “In vitro activity of ceftaroline against community-associated methicillin-resistant, vancomycin-intermediate, vancomycin-resistant, and daptomycin-nonsusceptible Staphylococcus aureus isolates” (2010).
≈ marks a conversion by molar mass, not a printed value. Where “and” joins values, the source holds several entries; their conditions need not be identical. Equal values may be shown once.

Key:
Type in all cases: functional
Staphylococcus aureus [1] = experiment: Antimicrobial activity against vancomycin intermediate Staphylococcus aureus NRS-4 expressing SCCmec type 2 element by microdilution method
In short: (§1)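 MIC by broth microdilution in cation-adjusted Mueller-Hinton broth, following CLSI guidelines; antibiotic powders reconstituted per CLSI. Read visually as the lowest drug concentration well with no visible growth. S. aureus ATCC 29213 and E. faecalis ATCC 29212 served as control strains. CA-MRSA: hospital patients culture-positive within 48 h of admission. DNSSA: patient blood isolates. VISA: obtained from the NARSA program.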

Staphylococcus aureus [2] = experiment: Antimicrobial activity against vancomycin intermediate Staphylococcus aureus NRS-68 expressing SCCmec type 2 element by microdilution method; in short: as §1
Staphylococcus aureus [3] = experiment: Antimicrobial activity against community-acquired methicillin-resistant Staphylococcus aureus expressing SCCmec type 4a element by microdilution method; in short: as §1
Staphylococcus aureus [4] = experiment: Antimicrobial activity against vancomycin intermediate Staphylococcus aureus NRS-403 expressing SCCmec type 2 element by microdilution method; in short: as §1
Staphylococcus aureus [5] = experiment: Antimicrobial activity against vancomycin intermediate Staphylococcus aureus NRS-402 expressing SCCmec type 2 element by microdilution method; in short: as §1
Staphylococcus aureus [6] = experiment: Bactericidal activity against community-acquired methicillin-resistant Staphylococcus aureus expressing SCCmec type 4a element assessed as antibiotic concentration that reduced the number of viable cells by =>99.9% by colony count method
In short: (§2)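 MBC per CLSI following microdilution in cation-adjusted Mueller-Hinton broth. Defined as the concentration giving ≥99.9% reduction in viable cells, judged from colony counts of the growth control well against Pearson rejection-value tables. CA-MRSA isolates were hospital patients' isolates with positive MRSA culture within 48 h of admission.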

Staphylococcus aureus [7] = experiment: Antimicrobial activity against methicillin-resistant Staphylococcus aureus
Staphylococcus aureus [8] = experiment: Antimicrobial activity against vancomycin intermediate Staphylococcus aureus NRS-17 expressing SCCmec type 2 element by microdilution method; in short: as §1
Staphylococcus aureus [9] = experiment: Antimicrobial activity against vancomycin resistant Staphylococcus aureus VRS-8 expressing SCCmec element by microdilution method
In short: (§3)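 Broth microdilution per CLSI in cation-adjusted Mueller-Hinton broth. Antibiotic powders were reconstituted per CLSI. The MIC was read visually as the lowest drug concentration with no visible growth. S. aureus ATCC 29213 and E. faecalis ATCC 29212 served as control strains. VISA and VRSA isolates came from the NARSA program.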

Staphylococcus aureus [10] = experiment: Bactericidal activity against community-acquired methicillin-resistant Staphylococcus aureus expressing SCCmec type 4 element assessed as antibiotic concentration that reduced the number of viable cells by =>99.9% by colony count method; in short: as §2
Staphylococcus aureus [11] = experiment: Antimicrobial activity against vancomycin intermediate Staphylococcus aureus NRS-118 expressing SCCmec type 1 element by microdilution method; in short: as §1
Staphylococcus aureus [12] = experiment: Antimicrobial activity against vancomycin resistant Staphylococcus aureus VRS-9 expressing SCCmec type 2 element by microdilution method; in short: as §3
Staphylococcus aureus [13] = experiment: Antimicrobial activity against vancomycin resistant Staphylococcus aureus VRS-2 expressing SCCmec type 2 element by microdilution method; in short: as §3
Staphylococcus aureus [14] = experiment: Antimicrobial activity against vancomycin intermediate Staphylococcus aureus NRS-18 expressing SCCmec type 2 element by microdilution method; in short: as §1
Staphylococcus aureus [15] = experiment: Antimicrobial activity against community-acquired methicillin-resistant Staphylococcus aureus by microdilution method; in short: as §1
Staphylococcus aureus [16] = experiment: Antimicrobial activity against vancomycin intermediate Staphylococcus aureus NRS-126 expressing SCCmec type 2 element by microdilution method; in short: as §1
Staphylococcus aureus [17] = experiment: Antimicrobial activity against vancomycin resistant Staphylococcus aureus VRS-4 expressing SCCmec type 4 element by microdilution method; in short: as §3
Staphylococcus aureus [18] = experiment: Antimicrobial activity against vancomycin intermediate Staphylococcus aureus NRS-23 expressing SCCmec type 2 element by microdilution method; in short: as §1
Staphylococcus aureus [19] = experiment: Antimicrobial activity against vancomycin intermediate Staphylococcus aureus NRS-26 expressing SCCmec type 2 element by microdilution method; in short: as §1
Staphylococcus aureus [20] = experiment: Antimicrobial activity against vancomycin intermediate Staphylococcus aureus NRS-24 expressing SCCmec type 2 element by microdilution method; in short: as §1
Staphylococcus aureus [21] = experiment: Antimicrobial activity against vancomycin resistant Staphylococcus aureus VRS-6 expressing SCCmec type 2 element by microdilution method; in short: as §3
Staphylococcus aureus [22] = experiment: Bactericidal activity against vancomycin-resistant Staphylococcus aureus assessed as antibiotic concentration that reduced the number of viable cells by =>99.9% by colony count method; in short: as §2
Staphylococcus aureus [23] = experiment: Antimicrobial activity against community-acquired methicillin-resistant Staphylococcus aureus expressing SCCmec type 2 element by microdilution method; in short: as §1
Staphylococcus aureus [24] = experiment: Bactericidal activity against vancomycin-intermediate Staphylococcus aureus assessed as antibiotic concentration that reduced the number of viable cells by =>99.9% by colony count method
In short: (§4)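 MBC per CLSI guidelines. It was taken as the antibiotic concentration giving ≥99.9% reduction in viable cells, based on colony counts from the growth control well and rejection values from Pearson's tables.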

Staphylococcus aureus [25] = experiment: Antimicrobial activity against community-acquired methicillin-resistant Staphylococcus aureus expressing SCCmec type 4 element by microdilution method; in short: as §1
Staphylococcus aureus [26] = experiment: Antimicrobial activity against vancomycin intermediate Staphylococcus aureus NRS-22 expressing SCCmec type 2 element by microdilution method; in short: as §1
Staphylococcus aureus [27] = experiment: Antimicrobial activity against daptomycin-nonsusceptible Staphylococcus aureus by microdilution method; in short: as §1
Staphylococcus aureus [28] = experiment: Antimicrobial activity against vancomycin resistant Staphylococcus aureus VRS-5 expressing SCCmec type 2 element by microdilution method; in short: as §3
Staphylococcus aureus [29] = experiment: Antimicrobial activity against vancomycin intermediate Staphylococcus aureus NRS-51 expressing SCCmec type 2 element by microdilution method; in short: as §1
Staphylococcus aureus [30] = experiment: Antimicrobial activity against vancomycin resistant Staphylococcus aureus VRS-1 expressing SCCmec type 2 element by microdilution method; in short: as §3
Staphylococcus aureus [31] = experiment: Antimicrobial activity against vancomycin intermediate Staphylococcus aureus NRS-404 expressing SCCmec type 2 element by microdilution method; in short: as §1
Staphylococcus aureus [32] = experiment: Antimicrobial activity against vancomycin intermediate Staphylococcus aureus NRS-19 expressing SCCmec type 2 element by microdilution method; in short: as §1
Staphylococcus aureus [33] = experiment: Antimicrobial activity against vancomycin intermediate Staphylococcus aureus NRS-73 expressing SCCmec type 4d element by microdilution method; in short: as §1
Staphylococcus aureus [34] = experiment: Antimicrobial activity against vancomycin resistant Staphylococcus aureus VRS-3 expressing SCCmec type 4 element by microdilution method; in short: as §3
Staphylococcus aureus [35] = experiment: Antimicrobial activity against vancomycin resistant Staphylococcus aureus VRS-7 expressing SCCmec element by microdilution method; in short: as §3
Staphylococcus aureus [36] = experiment: Bactericidal activity against community-acquired methicillin-resistant Staphylococcus aureus assessed as antibiotic concentration that reduced the number of viable cells by =>99.9% by colony count method; in short: as §2
Staphylococcus aureus [37] = experiment: Antimicrobial activity against vancomycin intermediate Staphylococcus aureus NRS-74 expressing SCCmec type 2 element by microdilution method; in short: as §1
Staphylococcus aureus [38] = experiment: Antimicrobial activity against vancomycin-intermediate Staphylococcus aureus by microdilution method; in short: as §3
Staphylococcus aureus [39] = experiment: Antimicrobial activity against vancomycin-resistant Staphylococcus aureus by microdilution method; in short: as §3
Staphylococcus aureus [40] = experiment: Antimicrobial activity against vancomycin resistant Staphylococcus aureus VRS-10 expressing SCCmec type 2 element by microdilution method; in short: as §3
Staphylococcus aureus [41] = experiment: Antimicrobial activity against vancomycin intermediate Staphylococcus aureus NRS-27 expressing SCCmec type 2 element by microdilution method; in short: as §1
Staphylococcus aureus [42] = experiment: Antimicrobial activity against vancomycin intermediate Staphylococcus aureus NRS-3 expressing SCCmec type 2 element by microdilution method; in short: as §1
Staphylococcus aureus [43] = experiment: Antimicrobial activity against vancomycin intermediate Staphylococcus aureus NRS-76 expressing SCCmec type 2 element by microdilution method; in short: as §3
Staphylococcus aureus [44] = experiment: Bactericidal activity against daptomycin-nonsusceptible Staphylococcus aureus assessed as antibiotic concentration that reduced the number of viable cells by =>99.9% by colony count method; in short: as §4

## CCO/N=C(\C(=O)N[C@@H]1C(=O)N2C(C(=O)[O-])=C(Sc3nc(-c4cc[n+](C)cc4)cs3)CS[C@H]12)c1nsc(NP(=O)(O)O)n1 [CEFTAROLINE FOSAMIL]
Staphylococcus aureus [1]
  MIC: 0.5 µg/mL (≈ 0.73 µM)
Staphylococcus aureus [2]
  MIC: 0.5 µg/mL (≈ 0.73 µM)
Staphylococcus aureus [3]
  MIC90: 0.5 µg/mL (≈ 0.73 µM)
Staphylococcus aureus [4]
  MIC: 0.5 µg/mL (≈ 0.73 µM)
Staphylococcus aureus [5]
  MIC: 0.5 µg/mL (≈ 0.73 µM)
Staphylococcus aureus [6]
  MBC90: 0.5 µg/mL (≈ 0.73 µM)
Staphylococcus aureus [7]
  MIC: 0.12 µg/mL (≈ 0.175 µM)
Staphylococcus aureus [8]
  MIC: 0.5 µg/mL (≈ 0.73 µM)
Staphylococcus aureus [9]
  MIC: 0.12 µg/mL (≈ 0.175 µM)
Staphylococcus aureus [10]
  MBC90: 0.5 µg/mL (≈ 0.73 µM)
Staphylococcus aureus [11]
  MIC: 1 µg/mL (≈ 1.46 µM)
Staphylococcus aureus [12]
  MIC: 0.25 µg/mL (≈ 0.365 µM)
Staphylococcus aureus [13]
  MIC: 0.5 µg/mL (≈ 0.73 µM)
Staphylococcus aureus [14]
  MIC: 0.5 µg/mL (≈ 0.73 µM)
Staphylococcus aureus [15]
  MIC50: 0.5 µg/mL (≈ 0.73 µM)
  MIC90: 1 µg/mL (≈ 1.46 µM)
Staphylococcus aureus [16]
  MIC: 1 µg/mL (≈ 1.46 µM)
Staphylococcus aureus [17]
  MIC: 0.5 µg/mL (≈ 0.73 µM)
Staphylococcus aureus [18]
  MIC: 0.5 µg/mL (≈ 0.73 µM)
Staphylococcus aureus [19]
  MIC: 0.25 µg/mL (≈ 0.365 µM)
Staphylococcus aureus [20]
  MIC: 0.5 µg/mL (≈ 0.73 µM)
Staphylococcus aureus [21]
  MIC: 0.5 µg/mL (≈ 0.73 µM)
Staphylococcus aureus [22]
  MBC50: 0.5 µg/mL (≈ 0.73 µM)
Staphylococcus aureus [22]; Staphylococcus aureus
  MBC: 0.12 µg/mL (≈ 0.175 µM)
Staphylococcus aureus [23]
  MIC90: 1 µg/mL (≈ 1.46 µM)
Staphylococcus aureus [24]
  MBC50: 1 µg/mL (≈ 1.46 µM)
  MBC90: 1 µg/mL (≈ 1.46 µM)
Staphylococcus aureus [24]; Staphylococcus aureus
  MBC: 0.5 µg/mL (≈ 0.73 µM)
Staphylococcus aureus [25]
  MIC90: 0.25 µg/mL (≈ 0.365 µM)
Staphylococcus aureus [26]
  MIC: 0.5 µg/mL (≈ 0.73 µM)
Staphylococcus aureus [27]
  MIC: 0.55 µg/mL and 0.25 µg/mL
Staphylococcus aureus [27]; Staphylococcus aureus
  MIC50: 0.5 µg/mL (≈ 0.73 µM)
Staphylococcus aureus [28]
  MIC: 0.5 µg/mL (≈ 0.73 µM)
Staphylococcus aureus [29]
  MIC: 1 µg/mL (≈ 1.46 µM)
Staphylococcus aureus [30]
  MIC: 1 µg/mL (≈ 1.46 µM)
Staphylococcus aureus [31]
  MIC: 0.5 µg/mL (≈ 0.73 µM)
Staphylococcus aureus [32]
  MIC: 0.5 µg/mL (≈ 0.73 µM)
Staphylococcus aureus [33]
  MIC: 0.5 µg/mL (≈ 0.73 µM)
Staphylococcus aureus [34]
  MIC: 0.5 µg/mL (≈ 0.73 µM)
Staphylococcus aureus [35]
  MIC: 0.12 µg/mL (≈ 0.175 µM)
Staphylococcus aureus [36]
  MBC50: 0.5 µg/mL (≈ 0.73 µM)
Staphylococcus aureus [36]; Staphylococcus aureus
  MBC: 0.25 µg/mL (≈ 0.365 µM)
Staphylococcus aureus [37]
  MIC: 0.25 µg/mL (≈ 0.365 µM)
Staphylococcus aureus [38]
  MIC50: 0.5 µg/mL (≈ 0.73 µM)
  MIC90: 1 µg/mL (≈ 1.46 µM)
Staphylococcus aureus [39]
  MIC50: 0.5 µg/mL (≈ 0.73 µM)
  MIC90: 0.5 µg/mL (≈ 0.73 µM)
Staphylococcus aureus [40]
  MIC: 0.5 µg/mL (≈ 0.73 µM)
Staphylococcus aureus [41]
  MIC: 0.5 µg/mL (≈ 0.73 µM)
Staphylococcus aureus [42]
  MIC: 1 µg/mL (≈ 1.46 µM)
Staphylococcus aureus [43]
  MIC: 0.25 µg/mL (≈ 0.365 µM)
Staphylococcus aureus [44]
  MBC: 0.74 µg/mL and 0.25 µg/mL
  MBC50: 1 µg/mL (≈ 1.46 µM)
